# High-throughput results (PubChem BioAssay)
# A selection: hits, their analogues and other compounds. The true share with any hit is near 1.6%.
# UHRF1 binding = UHRF1 methylated DNA binding inhibitors, primary screen, counter-screen for MBD2 inhibitor project, biochemical, TR-FRET, human UHRF1, single concentration. UHRF1 binding to methylated oligo. inhibition, % at 4.4 µM. actives 0.75% (n = 370,000); in the data active means inhibition above about 21%;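 further: UHRF1 SRA domain binding a hemimethylated CpG hairpin DNA probe; 0% = median of test compound wells and 100% = reference inhibitor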
# MBD2 DNA inh = inhibitors of MBD2 binding to methylated DNA, primary screen, biochemical, TR-FRET, DNA-binding domain, human; Methyl-CpG-binding domain protein 2 (Homo sapiens), Q9UBB5; MBD2 binding to methylated oligonucleotide; inhibition, % at 4.4 µM; actives 0.31% (n = 370,000); AID 686964, 2013; in the data active means inhibition above about 13%
# Target sequence (Q9UBB5 whole entry, looked up, the tested form may be a part): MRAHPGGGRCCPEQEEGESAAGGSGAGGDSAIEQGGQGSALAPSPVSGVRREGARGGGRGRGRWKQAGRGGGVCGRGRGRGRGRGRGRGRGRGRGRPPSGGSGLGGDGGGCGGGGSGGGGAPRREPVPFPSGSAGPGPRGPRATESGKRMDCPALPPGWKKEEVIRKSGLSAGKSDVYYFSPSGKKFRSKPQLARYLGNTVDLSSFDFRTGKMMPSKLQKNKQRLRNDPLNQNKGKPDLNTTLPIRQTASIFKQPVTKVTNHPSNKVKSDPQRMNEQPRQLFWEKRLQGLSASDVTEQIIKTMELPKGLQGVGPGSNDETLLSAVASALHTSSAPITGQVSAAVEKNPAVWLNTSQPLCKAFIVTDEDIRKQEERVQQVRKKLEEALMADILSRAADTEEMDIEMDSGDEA
# LEDGF integ inh = blockers of LEDGF/p75-dependent integrase strand transfer – biochemical, TR-FRET, high throughput, primary screen | HIV-1 integrase (with human LEDGF/p75) | TR-FRET IN-LEDGF/p75 DNA integration, Eu/Cy5 | actives 0.64% (n = 370,000) | AID 743269, 2014 | inhibition, % at 3.7 µM;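 active means inhibition above the screen-wide mean plus 3 SD, cut at about 13% in these data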;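 further: signal is the Cy5 over europium emission ratio at 671 and 618 nm; 0% = plate median of compound wells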
# TDP2 inh = human TDP2 enzyme inhibitors, primary screen, biochemical, epi absorbance, recombinant enzyme; Tyrosyl-DNA phosphodiesterase 2 (Homo sapiens), O95551; actives 0.34% (n = 370,000); inhibition, % at 12.8 µM; T5PNP hydrolysis, p-nitrophenol absorbance 415 nm;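 active means inhibition above the mean of all tested compounds plus 3 SD, set per campaign, cut at about 25% in these data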;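 further: 0% = DMSO with enzyme and 100% = buffer with substrate but no TDP2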
#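 Test system: Human TDP2 enzyme | Reagent: 5 mM T5PNP | Compound dosing: 12.8 µM single point, 1% DMSO | Incubation: Enzyme reaction with compound for 2 h at 37 °C | Technique: p-Nitrophenol epi absorbance | Read-out: % inhibition relative to enzyme-containing and enzyme-free wells | Benchmarks: High control without enzyme, low control DMSO plus TDP2 | Replicates: Singlicate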
# UHRF1 DNA bind = UHRF1 methylated DNA binding inhibitors, counter-screen for MBD2 inhibitor project, biochemical, TR-FRET, human UHRF1 | shares compounds with MBD2 DNA inh | UHRF1 binding to methylated oligonucleotide | inhibition, % at 4.4 µM | actives 25% (n = 1,000); in the data active means inhibition above about 21%;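 further: UHRF1 SRA domain binding a labeled hemimethylated CpG hairpin DNA; 0% = vehicle only and 100% = reference inhibitor with vehicle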
# MBD2 DBD conf = inhibitors of MBD2 binding to methylated DNA, confirmation, biochemical, TR-FRET, DNA-binding domain, human; shares compounds with MBD2 DNA inh; TR-FRET MBD2-DBD binding to methylated oligonucleotide; inhibition, % at 4.4 µM; actives 26% (n = 1,000); AID 720531, 2013
# TDP2 confirm = human TDP2 enzyme inhibitors, retest, confirmation, biochemical, epi absorbance, recombinant enzyme | shares compounds with TDP2 inh | absorbance read-out | inhibition, % at 12.8 µM | actives 22% (n = 1,100); in the data active means inhibition above about 25%;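 further: 0% = vehicle with enzyme and 100% = no enzyme buffer only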
# IN multimer act = HIV-1 IN multimer formation enhancers, counter-screen for LEDGF/p75 integration inhibitor project, biochemical, TR-FRET; shares compounds with LEDGF integ inh; TR-FRET HIV-1 integrase multimerization; activation, % at 7.7 µM; actives 17% (n = 2,000); in the data active means activation above about 8.9%
# TR-FRET interf = TR-FRET optical interference artefacts, confirmation, artefact control for LEDGF/p75-dependent integration inhibitor project, biochemical, HIV-1 IN multimerization | shares compounds with LEDGF integ inh | TR-FRET optical interference counterscreen | inhibition, % at 7.7 µM | 2,000 tested, under 10 active;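 active means inhibition above the mean over all tested compounds plus 3 SD, which no compound reached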;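 further: 0% = integrase with antibodies and DMSO and 100% = antibodies without integrase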
# LEDGF integ conf = inhibitors of HIV-1 IN-LEDGF/p75 DNA integration, confirmation, biochemical, TR-FRET. shares compounds with LEDGF integ inh. inhibition, % at 3.7 µM. actives 36% (n = 2,000). TR-FRET LEDGF/p75-dependent HIV-1 integration
# An asterisk follows results filed as active; · = not tested or not shown. Unless noted, no stated cut-off is given here; in the data, active means inhibition above about 14%; inactive means the rest.
SMILES,UHRF1 binding,MBD2 DNA inh,LEDGF integ inh,TDP2 inh,UHRF1 DNA bind,MBD2 DBD conf,IN multimer act,TR-FRET interf,LEDGF integ conf,others
NC(=S)NN=Cc1ccc(-c2ccc(S(=O)(=O)Nc3ncccn3)cc2)o1,47.4*,15.2*,14.8*,5.2,28.8*,9.2,7.0,-35.3,34.0*,
O=C(CCCN1C(=O)/C(=C/c2ccco2)SC1=S)Nc1cccc(C(=O)O)c1,76.0*,29.7*,46.1*,20.2,21.0*,2.8,3.4,-17.1,25.7*,
Cc1ccc(-c2cc(C(=O)NN=Cc3ccc(N(C)C)cc3)[nH]n2)cc1C,0.2,-2.8,2.2,-2.8,·,·,·,·,·,
C[C@@H](NC(=O)C[C@@H]1C[C@@H]2c3cc(NS(=O)(=O)c4ccc(F)cc4)ccc3O[C@@H]2[C@@H](CO)O1)c1ccccc1,1.8,-0.2,2.3,5.1,·,·,·,·,·,
Clc1ccc(CSc2nnc(-c3cccs3)o2)cc1Cl,-1.4,-9.8,-3.3,-2.5,·,·,·,·,·,
O=C(Cn1ccccc1=O)c1ccc(Cl)cc1,-2.8,3.1,2.5,7.0,·,·,·,·,·,
O=C(O)c1cccc(-c2ccc(/C=c3/sc4nc5ccccc5n4c3=O)o2)c1,80.8*,33.6*,45.5*,8.6,54.2*,19.4*,10.8*,-54.4,20.2*,
O=C(N/N=C/c1ccc(Cl)cc1Cl)c1ccc(-n2cnnn2)cc1,2.2,-8.5,3.7,-13.2,·,·,·,·,·,
O=C(NCCc1ccccc1F)c1ccc(Sc2ccccc2Cl)c([N+](=O)[O-])c1,-1.9,-6.3,2.3,8.6,·,·,·,·,·,
O=C1/C(=C/c2ccco2)SC(=S)N1c1cccnc1,98.3*,104.6*,92.7*,3.7,69.5*,31.9*,15.8*,-79.6,65.6*,
O=C(O)c1ccccc1-c1ccc(C=c2sc3nc4cc(Br)cnc4n3c2=O)o1,95.1*,55.1*,28.6*,-11.2,72.1*,63.0*,-2.6,13.2,16.9*,
COc1ccccc1/C=C1/C(=O)N(c2ccccc2)N=C1C,15.9,18.3*,52.0*,80.2*,5.5,-0.7,2.0,-9.8,5.3,TDP2 confirm=13.8
C[C@H]1[C@H](NC(=O)c2ccc(C(F)(F)F)cc2)CC[C@@]23CCCN2C(=O)CCC[C@@H]13,0.2,5.4,5.6,-9.2,·,·,·,·,·,
NN1C(=O)/C(=C\c2ccco2)SC1=S,63.3*,17.4*,54.7*,14.4,3.1,0.4,3.3,-16.6,10.4,
O=S(=O)(c1cc(O)ccc1O)c1cccc2c(S(=O)(=O)c3cc(O)ccc3O)cccc12,32.9*,20.3*,16.2*,3.0,36.9*,16.9*,21.6*,-109.0,41.4*,
